Read-outs that look alike come from different tables or passages of the source.
Key:
human P-gp wild-type = human P-gp wild-type (Homo sapiens, UniProt P08183); assay type: cell-based
[1] = test system: human P-gp Q132R/Y950F/Y953F; assay: Inhibition of rh123 efflux, Q132R/Y950F/Y953F triple mutant; assay type: cell-based; conditions: in the Q132R background
human P-gp Y953F = human P-gp Y953F (Homo sapiens, UniProt P08183, Y953F); assay: Inhibition of rh123 efflux, Y953F mutant; assay type: cell-based
human P-gp Q132R [2] = target: T1, human P-gp Q132R (Homo sapiens, UniProt P08183, Q132R); assay: Inhibition of rh123 efflux, Q132R mutant; assay type: cell-based; conditions: for fold difference in IC50 values for wild-type protein and the Q132R mutant: Q132R mutant vs wild-type
[3] = pKa and protonated fraction of propafenone analogs; assay type: physicochemical; conditions: at intracellular pH, estimated from pKa
[4] = ref Ecker et al., 1999; cited from earlier work
human P-gp Q132R/Y953F = human P-gp Q132R/Y953F (Homo sapiens, UniProt P08183, Q132R/Y953F); assay: Inhibition of rh123 efflux, Q132R/Y953F mutant; assay type: cell-based; conditions: for fold higher IC50 value than the Q132R mutation: Q132R/Y953F mutant vs Q132R
human P-gp Y950F = human P-gp Y950F (Homo sapiens, UniProt P08183, Y950F); assay: Inhibition of rh123 efflux, Y950F mutant; assay type: cell-based
human P-gp Y950F/Y953F = human P-gp Y950F/Y953F (Homo sapiens, UniProt P08183, Y950F/Y953F); assay: Inhibition of rh123 efflux, Y950F/Y953F double mutant; assay type: cell-based
human P-gp Q132R/Y950F = human P-gp Q132R/Y950F (Homo sapiens, UniProt P08183, Q132R/Y950F); assay: Inhibition of rh123 efflux, Q132R/Y950F mutant; assay type: cell-based
human P-gp Q132R [5] = target: T1, human P-gp Q132R; assay: Continuous monitoring of rh123 zero trans efflux, Q132R mutant; assay type: cell-based; conditions: mean ± S.D.
Procedure, shortened: (§1)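 HEK293 cells, with endogenous P-gp knocked down by lentiviral shRNA and puromycin selection, were transiently transfected with hexa-His human P-gp mutants. Cells were loaded with 0.53 μM rh123 (final) in DMEM pH 7.8 for 30 min at 37°C, chilled and washed, then effluxed into 37°C DMEM pH 7.4. Flow cytometry ran 5 min at 37°C (488/534 nm). Exponential-fit k was normalized to MRK16 surface staining. n≥3.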

human P-gp Q773R = human P-gp Q773R (Homo sapiens, UniProt P08183, Q773R); assay: Continuous monitoring of rh123 zero trans efflux, Q773R mutant; assay type: cell-based; conditions: mean ± S.D.
Procedure, shortened: as §1

[6] = target: human P-gp Q773R/Y950F/Y953F (Homo sapiens, UniProt P08183, Q773R/Y950F/Y953F); assay: Continuous monitoring of rh123 zero trans efflux, Q773R/Y950F/Y953F mutant; assay type: cell-based; conditions: expressed at the surface
Procedure, shortened: as §1

Sequence of human P-gp Y950F/Y953F (P08183 whole entry Y950F/Y953F): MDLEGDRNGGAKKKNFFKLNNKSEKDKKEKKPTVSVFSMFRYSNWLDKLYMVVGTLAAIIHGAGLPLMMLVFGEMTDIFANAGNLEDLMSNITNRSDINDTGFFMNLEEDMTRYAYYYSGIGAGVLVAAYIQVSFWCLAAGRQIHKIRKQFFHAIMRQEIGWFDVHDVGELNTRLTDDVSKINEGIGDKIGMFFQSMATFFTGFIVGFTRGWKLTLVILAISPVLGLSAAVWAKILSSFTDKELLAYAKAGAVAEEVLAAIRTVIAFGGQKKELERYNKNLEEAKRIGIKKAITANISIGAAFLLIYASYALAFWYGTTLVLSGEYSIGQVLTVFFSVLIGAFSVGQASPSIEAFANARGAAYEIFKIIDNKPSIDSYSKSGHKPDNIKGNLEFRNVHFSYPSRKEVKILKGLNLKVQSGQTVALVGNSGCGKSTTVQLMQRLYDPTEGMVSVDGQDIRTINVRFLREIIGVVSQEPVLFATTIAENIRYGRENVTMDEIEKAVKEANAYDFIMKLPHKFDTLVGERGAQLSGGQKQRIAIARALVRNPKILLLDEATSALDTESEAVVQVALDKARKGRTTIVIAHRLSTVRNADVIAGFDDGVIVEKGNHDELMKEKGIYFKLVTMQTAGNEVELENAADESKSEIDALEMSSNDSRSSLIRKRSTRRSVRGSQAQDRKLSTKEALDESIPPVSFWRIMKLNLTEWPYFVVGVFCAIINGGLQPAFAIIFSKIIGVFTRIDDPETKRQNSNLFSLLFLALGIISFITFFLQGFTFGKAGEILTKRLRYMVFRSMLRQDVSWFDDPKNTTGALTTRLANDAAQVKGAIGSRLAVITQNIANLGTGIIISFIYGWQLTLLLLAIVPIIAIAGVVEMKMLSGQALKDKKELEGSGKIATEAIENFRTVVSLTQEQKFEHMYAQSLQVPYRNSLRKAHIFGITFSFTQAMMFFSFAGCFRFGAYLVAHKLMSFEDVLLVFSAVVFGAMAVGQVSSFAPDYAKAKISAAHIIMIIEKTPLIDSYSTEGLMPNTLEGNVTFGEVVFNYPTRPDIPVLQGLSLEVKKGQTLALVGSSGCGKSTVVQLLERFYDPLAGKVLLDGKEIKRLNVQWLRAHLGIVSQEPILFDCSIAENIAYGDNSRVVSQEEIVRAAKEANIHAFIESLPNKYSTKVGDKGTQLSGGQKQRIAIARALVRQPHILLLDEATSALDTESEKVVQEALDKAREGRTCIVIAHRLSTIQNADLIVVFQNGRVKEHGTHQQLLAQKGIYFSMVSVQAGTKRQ
T1 sequence (P08183 whole entry Q132R): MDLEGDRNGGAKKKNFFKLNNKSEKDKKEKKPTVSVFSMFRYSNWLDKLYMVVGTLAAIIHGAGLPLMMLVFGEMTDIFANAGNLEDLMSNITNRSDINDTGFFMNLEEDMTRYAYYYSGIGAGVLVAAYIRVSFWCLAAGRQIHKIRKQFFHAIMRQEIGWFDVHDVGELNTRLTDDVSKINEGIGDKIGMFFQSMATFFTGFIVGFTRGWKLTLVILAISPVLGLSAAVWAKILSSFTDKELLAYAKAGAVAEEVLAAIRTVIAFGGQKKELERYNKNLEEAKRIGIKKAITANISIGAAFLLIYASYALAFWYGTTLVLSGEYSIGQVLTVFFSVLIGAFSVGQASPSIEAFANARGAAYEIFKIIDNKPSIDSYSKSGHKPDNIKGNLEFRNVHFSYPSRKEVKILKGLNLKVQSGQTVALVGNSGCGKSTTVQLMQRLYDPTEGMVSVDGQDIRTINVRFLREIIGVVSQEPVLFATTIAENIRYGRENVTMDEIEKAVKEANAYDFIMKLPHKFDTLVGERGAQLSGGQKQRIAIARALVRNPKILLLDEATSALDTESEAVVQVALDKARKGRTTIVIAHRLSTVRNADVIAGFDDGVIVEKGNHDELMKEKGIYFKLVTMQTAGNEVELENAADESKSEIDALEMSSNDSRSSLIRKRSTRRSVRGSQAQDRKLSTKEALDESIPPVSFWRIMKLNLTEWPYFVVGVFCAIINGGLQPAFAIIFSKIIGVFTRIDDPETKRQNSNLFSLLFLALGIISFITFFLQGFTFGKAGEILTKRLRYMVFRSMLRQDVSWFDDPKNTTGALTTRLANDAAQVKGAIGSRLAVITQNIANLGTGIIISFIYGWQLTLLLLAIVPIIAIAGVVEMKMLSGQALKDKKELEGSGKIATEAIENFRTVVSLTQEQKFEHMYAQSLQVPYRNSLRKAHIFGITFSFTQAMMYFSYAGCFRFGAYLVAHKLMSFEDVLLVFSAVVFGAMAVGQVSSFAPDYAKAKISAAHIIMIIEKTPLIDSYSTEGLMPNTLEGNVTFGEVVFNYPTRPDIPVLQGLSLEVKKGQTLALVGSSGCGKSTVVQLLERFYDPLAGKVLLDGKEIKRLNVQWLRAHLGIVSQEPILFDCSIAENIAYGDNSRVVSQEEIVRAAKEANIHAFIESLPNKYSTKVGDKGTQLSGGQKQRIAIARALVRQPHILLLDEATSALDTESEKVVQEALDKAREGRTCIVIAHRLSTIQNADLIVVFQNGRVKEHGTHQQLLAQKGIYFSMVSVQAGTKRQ
Sequence of human P-gp wild-type (P08183 whole entry): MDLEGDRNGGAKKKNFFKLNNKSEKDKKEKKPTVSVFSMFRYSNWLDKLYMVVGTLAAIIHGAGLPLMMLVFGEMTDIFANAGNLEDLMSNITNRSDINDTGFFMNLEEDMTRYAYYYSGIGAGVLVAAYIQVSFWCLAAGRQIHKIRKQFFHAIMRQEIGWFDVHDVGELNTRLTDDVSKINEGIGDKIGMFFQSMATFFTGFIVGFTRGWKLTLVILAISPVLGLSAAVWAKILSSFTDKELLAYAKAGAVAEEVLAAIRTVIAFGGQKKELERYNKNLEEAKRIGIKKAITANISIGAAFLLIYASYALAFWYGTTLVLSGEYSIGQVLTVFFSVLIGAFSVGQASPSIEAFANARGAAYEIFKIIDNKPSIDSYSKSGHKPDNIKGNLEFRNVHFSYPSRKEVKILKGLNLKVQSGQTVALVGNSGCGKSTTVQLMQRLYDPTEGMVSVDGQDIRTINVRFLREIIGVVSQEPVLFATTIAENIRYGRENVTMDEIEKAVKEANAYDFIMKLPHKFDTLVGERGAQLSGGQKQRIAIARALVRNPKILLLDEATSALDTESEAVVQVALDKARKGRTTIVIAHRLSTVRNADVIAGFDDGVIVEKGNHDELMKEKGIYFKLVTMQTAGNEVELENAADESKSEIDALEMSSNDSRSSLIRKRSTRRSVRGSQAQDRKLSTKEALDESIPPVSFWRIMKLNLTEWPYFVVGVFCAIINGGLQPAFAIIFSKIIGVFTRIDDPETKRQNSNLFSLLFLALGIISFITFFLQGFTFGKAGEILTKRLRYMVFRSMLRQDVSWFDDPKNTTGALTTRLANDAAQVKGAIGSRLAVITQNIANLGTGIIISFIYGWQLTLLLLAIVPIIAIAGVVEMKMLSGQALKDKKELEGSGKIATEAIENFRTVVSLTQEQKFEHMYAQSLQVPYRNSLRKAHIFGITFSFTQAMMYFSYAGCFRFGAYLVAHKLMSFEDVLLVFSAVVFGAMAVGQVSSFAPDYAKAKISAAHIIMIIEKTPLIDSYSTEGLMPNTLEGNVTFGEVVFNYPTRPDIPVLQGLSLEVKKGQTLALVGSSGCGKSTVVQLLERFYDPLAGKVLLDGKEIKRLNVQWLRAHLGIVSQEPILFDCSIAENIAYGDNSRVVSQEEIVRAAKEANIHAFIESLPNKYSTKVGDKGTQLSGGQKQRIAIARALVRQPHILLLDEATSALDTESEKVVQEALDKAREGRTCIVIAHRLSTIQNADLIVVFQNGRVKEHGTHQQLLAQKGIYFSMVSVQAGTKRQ
Sequence of human P-gp Y953F (P08183 whole entry Y953F): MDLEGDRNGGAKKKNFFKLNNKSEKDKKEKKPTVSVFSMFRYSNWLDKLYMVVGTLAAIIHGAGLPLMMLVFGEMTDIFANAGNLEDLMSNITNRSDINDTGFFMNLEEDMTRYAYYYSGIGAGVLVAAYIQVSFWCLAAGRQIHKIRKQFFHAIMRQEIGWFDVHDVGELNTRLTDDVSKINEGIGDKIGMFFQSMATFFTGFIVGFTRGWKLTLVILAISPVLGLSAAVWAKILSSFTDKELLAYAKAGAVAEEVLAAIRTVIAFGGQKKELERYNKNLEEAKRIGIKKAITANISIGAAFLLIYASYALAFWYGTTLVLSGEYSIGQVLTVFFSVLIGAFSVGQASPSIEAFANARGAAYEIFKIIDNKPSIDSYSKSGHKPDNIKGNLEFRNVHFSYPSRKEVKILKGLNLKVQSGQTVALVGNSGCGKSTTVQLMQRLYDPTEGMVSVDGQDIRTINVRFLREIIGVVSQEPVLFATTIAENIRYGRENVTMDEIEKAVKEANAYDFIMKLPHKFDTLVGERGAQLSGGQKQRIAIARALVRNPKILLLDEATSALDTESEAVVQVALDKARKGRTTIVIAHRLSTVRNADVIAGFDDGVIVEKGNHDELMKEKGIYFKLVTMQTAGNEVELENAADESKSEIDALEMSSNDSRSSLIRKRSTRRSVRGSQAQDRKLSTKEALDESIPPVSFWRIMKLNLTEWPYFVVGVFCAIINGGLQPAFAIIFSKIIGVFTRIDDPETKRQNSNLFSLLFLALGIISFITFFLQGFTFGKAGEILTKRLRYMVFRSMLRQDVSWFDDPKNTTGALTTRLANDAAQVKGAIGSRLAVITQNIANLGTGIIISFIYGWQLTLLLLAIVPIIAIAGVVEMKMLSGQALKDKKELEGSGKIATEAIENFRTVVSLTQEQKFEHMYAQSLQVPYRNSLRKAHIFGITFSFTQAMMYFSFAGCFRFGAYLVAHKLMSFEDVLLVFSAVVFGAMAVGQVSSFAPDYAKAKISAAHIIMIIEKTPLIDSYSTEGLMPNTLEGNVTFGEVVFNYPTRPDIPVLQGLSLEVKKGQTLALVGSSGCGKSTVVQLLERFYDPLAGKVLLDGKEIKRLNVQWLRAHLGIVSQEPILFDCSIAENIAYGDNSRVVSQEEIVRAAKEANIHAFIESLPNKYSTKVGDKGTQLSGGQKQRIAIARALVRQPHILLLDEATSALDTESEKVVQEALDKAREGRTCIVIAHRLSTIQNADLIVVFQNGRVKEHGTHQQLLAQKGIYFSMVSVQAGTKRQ

SMILES | fold change in IC50 [1] [fold] | fold difference in IC50 values for wild-type protein and the Q132R mutant (human P-gp Q132R [2]) | percentage of protonated (charged) species [3] | pKa [4] | fold higher IC50 value than the Q132R mutation (human P-gp Q132R/Y953F) [fold] | IC50 (human P-gp wild-type) [nM] | IC50 (human P-gp Y953F) [nM] | IC50 (human P-gp Q132R [2]) [nM] | IC50 (human P-gp Y950F) [nM] | IC50 (human P-gp Y950F/Y953F) [nM] | further results
O=C(CCc1ccccc1)c1ccccc1OCC(O)CN1CCCCC1 (stereo not drawn) [GPV005] | 2.3 | at least 3 fold | > 90% | 8.4 | 1.5 | – | – | – | – | – | IC50 (human P-gp wild-type; read-out: IC50 for inhibition of rh123 efflux, wild-type P-gp, HEK293 cells, 37°C, mean ± S.D.): 518 ± 141 nM; IC50 (human P-gp Y953F; read-out: IC50 for inhibition of rh123 efflux, Y953F mutant, HEK293 cells, mean ± S.D.): 1210 ± 362 nM; IC50 (human P-gp Q132R [2]; read-out: IC50 for inhibition of rh123 efflux, Q132R mutant, HEK293 cells, mean ± S.D.): 1410 ± 215 nM; IC50 (human P-gp Y950F; read-out: IC50 for inhibition of rh123 efflux, Y950F mutant, HEK293 cells, mean ± S.D.): 1350 ± 229 nM
O=C(CCc1ccccc1)c1ccccc1OCC(O)CN1CCN(c2ccc(F)cc2)CC1 (stereo not drawn) [GPV031, 1-(2-(3-(4-(4-fluorophenyl)piperazin-1-yl)-2-hydroxypropoxy)phenyl)-3-phenylpropan-1-one] | 2.7 | at least 3 fold | 60–70% | 7.3 | 2.1 | 85 ± 22 | 287 ± 109 | 521 ± 183 | 238 ± 84 | 630 ± 87 | –
CCCN(CC(O)COc1ccccc1C(=O)CCc1ccccc1)C(=O)c1ccccc1 (stereo not drawn) [GPV366, N-(2-hydroxy-3-(2-(3-phenylpropanoyl)phenoxy)propyl)-N-propylbenzamide] | 4.9 | – | – | – | 3.0 | 2240 ± 391 | 15900 | 1070 ± 282 | 2980 ± 79 | 17800 | fold change in IC50 relative to wild-type (human P-gp Y953F; Y953F mutant vs wild-type): 7.1 fold; IC50 (human P-gp Q132R/Y953F): 3260 ± 965 nM; fold change in IC50 relative to wild-type (human P-gp Y950F/Y953F; Y950F/Y953F mutant vs wild-type): 8 fold; IC50 (human P-gp Q132R/Y950F): 966 ± 259 nM
COC(=O)c1ccccc1-c1c2ccc(=N)cc-2oc2cc(N)ccc12 [rh123, rhodamine123] | – | – | – | – | – | – | – | – | – | – | rh123 efflux (fractional transport rate) (human P-gp Q132R [5]): 75% ± 11%; rh123 efflux (fractional transport rate) (human P-gp Q773R): 37% ± 8%; rh123 efflux [6]: no rh123 efflux was detectable
